Assay [1] is described as follows: Cytotoxicity against mouse EAC assessed as non-viable cells at 50 ug/ml after 2 hrs by trypan blue exclusion test. Type of assay: functional, Ehrlich. The method in brief: (§1)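 Mouse EAC cells came from ascitic fluid by needle aspiration, at 2.5×10^6 per mL in RPMI-1640. Each tube held 0.8 mL medium (glutamine, fetal calf serum, streptomycin, penicillin), 0.1 mL compound dissolved in DMSO (stock 10–100 µg per mL) and 0.1 mL of cells, at 37 °C for 2 h. Trypan blue staining gave the percentage of non-viable cells, as the mean of three experiments ± SD.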

Assay [2] is described as follows: Cytotoxicity against mouse EAC assessed as non-viable cells at 100 ug/ml after 2 hrs by trypan blue exclusion test. Type of assay: functional, Ehrlich. The method in brief:
as §1

Assay [3] can be described thus: Cytotoxicity against mouse EAC assessed as non-viable cells at 25 ug/ml after 2 hrs by trypan blue exclusion test. Type of assay: functional, Ehrlich. The method in brief: as §1
The nature of assay [4]: Cytotoxicity against mouse EAC assessed as non-viable cells after 2 hrs by trypan blue exclusion test. It is filed as functional, cell-based. The note with it: Ehrlich. In a few lines:
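EAC cells were aspirated from the ascitic fluid of preinoculated mice and suspended in RPMI-1640 at 2.5×10^6 per mL. Each tube held 0.8 mL supplemented medium, 0.1 mL of a DMSO solution (100, 50, 25 or 10 µg per mL DMSO) and 0.1 mL of cells, incubated 2 h at 37 °C. Non-viable cells were counted by trypan blue. The survival-versus-concentration curve gave IC50, the concentration causing 50% mortality.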

Assay [5] is described as follows: Cytotoxicity against mouse EAC assessed as non-viable cells at 10 ug/ml after 2 hrs by trypan blue exclusion test. Type of assay: functional, Ehrlich. In a few lines: as §1

Values after ≈ are worked out from the molar mass of the structure shown.

Turning to `NS(=O)(=O)c1ccc(N2C3=C(C(=O)CCC3)C(c3ccc(Cl)cc3Cl)c3c2nc(C2CC2)[nH]c3=O)cc1` (stereo not given), the Activity was found to be 52% in assay [1], 60% in assay [2], 44% in assay [3] and 27% in assay [5]. The IC50 (commonly the point on the concentration scale where inhibition reaches its midpoint) in assay [4] came to 56 µg/mL (≈ 100 µM).
The corresponding values for `CN(C)c1ccc(/C=N/C2=C(C#N)C(c3ccc(Cl)cc3Cl)C3=C(CCCC3=O)N2c2ccc(S(N)(=O)=O)cc2)cc1` (stereo not given) are 30%, 40%, 30%, 10% and above 100 µg/mL.
The like results for `NS(=O)(=O)c1ccc(N2C3=C(C(=O)CCC3)C(c3ccc(Cl)cc3Cl)c3c2nc(-c2ccccc2)[nH]c3=O)cc1` (stereo not given) were, in that order, 10%, 60%, 0%, 0% and above 100 µg/mL.
Turning to `N#CC1=C(NC(=O)C2CC2)N(c2ccc(S(N)(=O)=O)cc2)C2=C(C(=O)CCC2)C1c1ccc(Cl)cc1Cl` (stereo not given), the Activity in assay [1] turned out to be 40%; in assay [2] it was 60%; in assay [3], 40%; in assay [5], 20%. For the same compound, the IC50 in assay [4] came out at 75 µg/mL (≈ 135 µM).
In the case of `CC(=O)CC(=O)NC1=C(C#N)C(c2ccc(Cl)cc2Cl)C2=C(CCCC2=O)N1c1ccc(S(N)(=O)=O)cc1` (stereo not given), the Activity in assay [1] is listed as 60%; in assay [2], 80%; in assay [3], 44%; in assay [5] it was 40%. The IC50 in assay [4] amounted to 64 µg/mL (≈ 112 µM).
Take `N#CC1=C(NC(=O)c2ccc([N+](=O)[O-])cc2)N(c2ccc(S(N)(=O)=O)cc2)C2=C(C(=O)CCC2)C1c1ccc(Cl)cc1Cl` (stereo not given): the Activity in assay [1] came to 50%; in assay [2] it was 70%; in assay [3], 40%; in assay [5], 40%. Also, the IC50 in assay [4] was found to be 50 µg/mL (≈ 78.3 µM).
In the case of `CC(Cl)CC(=O)NC1=C(C#N)C(c2ccc(Cl)cc2Cl)C2=C(CCCC2=O)N1c1ccc(S(N)(=O)=O)cc1` (stereo not given), the Activity in assay [1] amounted to 55%; in assay [2], 60%; in assay [3] it was 50%; in assay [5], 20%. For the same compound, the IC50 in assay [4] turned out to be 25 µg/mL (≈ 42.1 µM).
The like results for `Cc1ccc(C(=O)NC2=C(C#N)C(c3ccc(Cl)cc3Cl)C3=C(CCCC3=O)N2c2ccc(S(N)(=O)=O)cc2)cc1` (stereo not given) were, in that order, 40%, 40%, 30%, 20% and above 100 µg/mL.
The corresponding values for `CCO/C=N/C1=C(C#N)C(c2ccc(Cl)cc2Cl)C2=C(CCCC2=O)N1c1ccc(S(N)(=O)=O)cc1` (stereo not given) are 35%, 40%, 30%, 30% and above 100 µg/mL.
The corresponding values for `NS(=O)(=O)c1ccc(N2C3=C(C(=O)CCC3)C(c3ccc(Cl)cc3Cl)c3c2nc(CCl)[nH]c3=O)cc1` (stereo not given) are 35%, 40%, 30%, 30% and above 100 µg/mL.
For the compound `NC(=O)C1=C(N)N(c2ccc(S(N)(=O)=O)cc2)C2=C(C(=O)CCC2)C1c1ccc(Cl)cc1Cl` (stereo not given), the Activity in assay [1] is 40%; in assay [2] it was 45%; in assay [3], 30%; in assay [5], 30%. In assay [4], the IC50 is above 100 µg/mL.
As to `Cc1nc2c(c(=S)[nH]1)C(c1ccc(Cl)cc1Cl)C1=C(CCCC1=O)N2c1ccc(S(N)(=O)=O)cc1` (stereo not given), the Activity in assay [1] was determined as 40%; in assay [2], 60%; in assay [3] it was 40%; in assay [5], 30%. Moreover, the IC50 in assay [4] was above 100 µg/mL.
As for `CN(C)c1ccc(/C=C/C=N/C2=C(C#N)C(c3ccc(Cl)cc3Cl)C3=C(CCCC3=O)N2c2ccc(S(N)(=O)=O)cc2)cc1` (stereo not given), the Activity is listed as 20% in assay [1], 20% in assay [2], 20% in assay [3] and 10% in assay [5]. In addition, the IC50 in assay [4] is above 100 µg/mL.
With `N#CC1=C(/N=C/c2ccc([N+](=O)[O-])cc2[N+](=O)[O-])N(c2ccc(S(N)(=O)=O)cc2)C2=C(C(=O)CCC2)C1c1ccc(Cl)cc1Cl` (stereo not given), the Activity is given as 20% in assay [1], 20% in assay [2], 20% in assay [3] and 10% in assay [5]. Moreover, the IC50 in assay [4] is above 100 µg/mL.
With `Cc1ccc(-c2nc3c(c(=O)[nH]2)C(c2ccc(Cl)cc2Cl)C2=C(CCCC2=O)N3c2ccc(S(N)(=O)=O)cc2)cc1` (stereo not given), the Activity in assay [1] is recorded as 55%; in assay [2], 60%; in assay [3] it was 55%; in assay [5] it was 30%. Moreover, in assay [4], the IC50 was found to be 28 µg/mL (≈ 46.1 µM).
Take `CC(Cl)Cc1nc2c(c(=O)[nH]1)C(c1ccc(Cl)cc1Cl)C1=C(CCCC1=O)N2c1ccc(S(N)(=O)=O)cc1` (stereo not given): the Activity in assay [1] turned out to be 40%; in assay [2], 60%; in assay [3], 40%; in assay [5], 30%. Besides, the IC50 in assay [4] was above 100 µg/mL.
With `NS(=O)(=O)c1ccc(N2C3=C(C(=O)CCC3)C(c3ccc(Cl)cc3Cl)c3c2nc(-c2ccc(Br)cc2)[nH]c3=O)cc1` (stereo not given), the Activity in assay [1] turned out to be 60%; in assay [2], 100%; in assay [3] it was 50%; in assay [5], 20%. In assay [4], the IC50 was 25 µg/mL (≈ 37.2 µM).
The corresponding values for `COc1cc(C(=O)NC2=C(C#N)C(c3ccc(Cl)cc3Cl)C3=C(CCCC3=O)N2c2ccc(S(N)(=O)=O)cc2)cc(OC)c1OC` (stereo not given) are 95%, 95%, 20%, 0% and 60 µg/mL (≈ 87.8 µM).
The like results for `COc1cccc2c1C(=O)c1c(O)c3c(c(O)c1C2=O)C[C@@](O)(C(=O)CO)C[C@@H]3O[C@H]1C[C@H](N)[C@H](O)[C@H](C)O1` [DOXORUBICIN] were, in that order, 68%, 100%, 32%, 19% and 38 µg/mL (≈ 69.9 µM).
Regarding `NC1=C(C(=O)O)C(c2ccc(Cl)cc2Cl)C2=C(CCCC2=O)N1c1ccc(S(N)(=O)=O)cc1` (stereo not given), the Activity in assay [1] was 10%; in assay [2], 60%; in assay [3], 0%; in assay [5], 0%. The IC50 in assay [4] is above 100 µg/mL.
In the case of `N#CC1=C(NC(=O)c2ccccc2)N(c2ccc(S(N)(=O)=O)cc2)C2=C(C(=O)CCC2)C1c1ccc(Cl)cc1Cl` (stereo not given), the Activity in assay [1] was 70%; in assay [2] it was 75%; in assay [3], 60%; in assay [5], 50%. Also, the IC50 in assay [4] was found to be 10 µg/mL (≈ 16.8 µM).
As to `N#CC1=C(NC(=O)/C=C/c2ccccc2)N(c2ccc(S(N)(=O)=O)cc2)C2=C(C(=O)CCC2)C1c1ccc(Cl)cc1Cl` (stereo not given), the Activity in assay [1] is reported as 40%; in assay [2], 45%; in assay [3] it was 30%; in assay [5], 30%. The IC50 in assay [4] was above 100 µg/mL.
`N#CC1=C(N)N(c2ccc(S(N)(=O)=O)cc2)C2=C(C(=O)CCC2)C1c1ccc(Cl)cc1Cl` (stereo not given): the Activity stood at 65% in assay [1], 95% in assay [2], 50% in assay [3] and 40% in assay [5]. Moreover, the IC50 in assay [4] worked out at 25 µg/mL (≈ 51.1 µM).

The values above are taken from ChEMBL document CHEMBL1649382, “Synthesis and in vitro anticancer evaluation of some novel hexahydroquinoline derivatives having a benzenesulfonamide moiety” (Eur J Med Chem, 2011).
